Fh CTSL1 inh: cathepsin L1 inhibition, PFM18AAP counter-screen; inhibition, % at 5.96 µM; hit rate 0.49% among 300,000; AID 1906; recombinant F. hepatica cathepsin L1, Z-Leu-Arg-MCA fluorescence;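 active = inhibition above the mean of all tested compounds plus 3 SD, set per screening campaign, cut at about 17% in these data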
CHOP inh: inhibitors of CHOP induction in ER stress response. CHO-K1 CHOP-promoter luciferase, tunicamycin-induced, 15-18 h. inhibition, % at 10 µM. hit rate 3.8% among 220,000. AID 2732;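 active = compounds that reduced the stress-induced luciferase reporter signal by more than about 70% of percent inhibition, limit read from the data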
UPR XBP1 act: adaptive UPR (XBP1) activation; AID 463104; activation, % at 20 µM; CHO-XBP1 luciferase reporter, IRE1-XBP1 UPR activation, luminescence; percent of tunicamycin response, DMSO as zero; hit rate 0.33% among 330,000;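 active = versus positive control, 20 µM dose yields 30% or more activation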
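Signal: luciferase luminescence; Assay system: CHO-XBP1 luciferase reporter cells; Amount: one thousand reporter cells per well; Dosing: 20 µM single concentration, DMSO 1%; Benchmarks: high control tunicamycin 10 µg/mL final, low control DMSO vehicle only; Schedule: 6 h compound exposure at 37 °C, 5% CO2; Evaluation: percent activation relative to tunicamycin reference.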
UCH37 DUB inh: inhibitors of human deubiquitinating enzyme UCH37; Q9Y5K5; purified proteasome/UCH37, Ub-AMC cleavage fluorescence; inhibition, % (no concentration beside the values); hit rate 0.33% among 330,000; AID 588478;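 active = mean inhibition over replicate wells above about 20%, limit read from the data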
Target sequence (Q9Y5K5 whole entry, looked up): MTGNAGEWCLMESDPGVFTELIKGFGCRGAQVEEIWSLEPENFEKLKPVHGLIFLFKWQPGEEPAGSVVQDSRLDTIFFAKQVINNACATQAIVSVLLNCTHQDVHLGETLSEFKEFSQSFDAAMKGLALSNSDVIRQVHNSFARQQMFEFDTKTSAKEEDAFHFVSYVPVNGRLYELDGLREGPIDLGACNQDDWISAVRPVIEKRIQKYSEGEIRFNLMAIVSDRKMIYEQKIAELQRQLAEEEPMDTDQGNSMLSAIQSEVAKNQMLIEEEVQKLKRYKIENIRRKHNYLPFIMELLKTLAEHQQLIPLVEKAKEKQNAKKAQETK
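Schedule: 30 min plus 25 min, room temperature / Material: human UCH37 within purified proteasomes / Technique: AMC fluorescence intensity at 355/460 nm / Buffer or medium: pH 7.4 Tris-HCl (50 mM) with ovalbumin, ATP-MgCl2, DTT / Controls: wells without proteasome as full block, compound-free enzyme plus substrate as uninhibited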
CHOP UPR activ: apoptotic UPR (CHOP) activation; CHO-CHOP luciferase reporter, luminescence; percent of tunicamycin response over DMSO baseline; activation, % at 10 µM; hit rate 0.34% among 330,000; AID 449763;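 active = at 10 µM dose, activation of 40% or more, normalized to positive control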
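System: CHO CHOP reporter cells. Amount: 500 cells per well. Buffer or medium: F12 medium, 10% FBS. Compound dosing: one dose, 10 µM in 0.5% DMSO. Incubation: 6 h compound exposure at 37 °C after overnight seeding. Technique: Steady-Glo luciferase luminescence. Benchmarks: tunicamycin and DMSO controls.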
Hits are given with their value; . = inactive; / = not tested or not shown. The entries come from a sample that favours hits as a whole.

SMILES | Fh CTSL1 inh | CHOP inh | UPR XBP1 act | UCH37 DUB inh | CHOP UPR activ
COc1cc(C=NNC(=O)c2cc(-c3ccccc3Cl)nc3ccccc23)cc(OC)c1O | / | / | / | . | /
O=C(O)c1cccc(COc2ccc3c(c2)CCC3)c1 | . | 93 | . | . | .
Cc1cc(NC(=O)Nc2cccc(C(F)(F)F)c2)no1 | . | 93.3 | . | . | .
CC(=NNC(=S)Nc1c(C)cccc1C)c1ccc(O)cc1 | / | / | / | . | /
CCCc1c(O)nc(SCC(=O)O)[nH]c1=O | . | 76 | . | . | .
c1ccc(-c2noc(-c3ccc4ccccc4c3)n2)nc1 | . | 93 | . | . | .
CC(C)CNC(=O)CC(=O)NN=Cc1cccs1 | / | / | / | . | /
Cc1ccc(-n2nnnc2SCC(=O)Nc2sc(C)c(C)c2C#N)cc1C | . | 83 | . | . | .
CCCCOC(=O)c1cc(-c2ccc(C=Nn3cnnc3)o2)ccc1Cl | / | / | / | . | /
COc1cccc(C=NNC(=O)CNC(=O)c2cccnc2)c1O | / | / | / | . | /
COC(=O)c1c(NC(NC(=O)CC(C)C)C(Cl)(Cl)Cl)sc2c1CCC2 (stereo not drawn) | . | 90.7 | . | . | .
COc1cccc(-c2cc(N)nn2C(=O)Nc2ccc(Cl)cc2)c1 | . | 95 | . | . | .
CC(O)C(=O)NN=Cc1cccc2ccccc12 (stereo not drawn) | / | / | / | . | /
Cn1c(SCc2ccccc2Cl)nc(C(F)(F)F)cc1=O | . | 74 | . | . | .
COc1ccc(CC(=O)Nc2ccccc2-c2ccccc2)cc1OC | . | / | . | . | .
COC(=O)NNC(=O)c1ccc(Cl)cc1Cl | . | . | . | . | .
CCOc1cc(C=NNC(=O)c2ccc(NC(=O)CC)cc2)ccc1OC(=O)c1ccccc1 | / | / | / | . | /
CCCc1cc(NC(=O)CCl)n(-c2ccccc2)n1 | 79 | . | . | . | .
Cc1ccc(NCc2ccccc2OCc2ccccc2F)cc1 | . | 85 | . | . | .
CCn1c(SC(=O)NC2CCCCC2)nnc1-c1cccs1 | 55 | . | . | . | .
O=C(NCCN1CCc2ccccc2C1)C1CC(=O)N(C2CCCC2)C1 (stereo not drawn) | . | 89 | . | . | .
CN1/C(=C\C(=O)COC(=O)c2ccc(O)cc2)C(C)(C)c2ccccc21 | . | . | . | . | .
COc1cc(OC)cc(C(=O)N[C@H](C(=O)NCc2ccco2)C(C)C)c1 | . | . | . | . | .
CCn1c(COc2ccccc2C)nnc1SCC(=O)O | . | . | . | . | .
COc1cc(NC(=O)C2CCCCC2)c(OC)cc1NC(=O)c1ccco1 | . | . | . | . | .
SMILES | Fh CTSL1 inh | CHOP inh | UPR XBP1 act | UCH37 DUB inh | CHOP UPR activ
Cc1nnc(NC(=O)c2cccc(S(=O)(=O)N3CCc4ccccc43)c2)s1 | . | . | . | 27 | .
O=[N+]([O-])c1ccc(Oc2ccc(S(=O)(=O)Nc3ccccc3)cc2)cc1 | . | 71.0 | . | . | .
COc1ccc(-c2nc3ccccc3s2)cc1 | / | . | / | . | /
COc1ccc2[nH]c(=O)c(C(c3nnnn3C3CCCC3)N(C)C3CCCCC3)cc2c1 (stereo not drawn) | . | 75.1 | . | . | .
Cc1noc(C)c1C(=O)Nc1sc2c(c1C(N)=O)CCC2 | . | . | . | . | .
COc1ccc(CCn2c(O)c(C=Nc3cccc(F)c3)c(=O)[nH]c2=O)cc1OC | . | 80 | . | . | .
NC(=NOC(=O)c1ccc(Cl)cc1)c1nonc1N | / | / | / | . | /
N#CCC(=O)NN=Cc1ccccc1OC/C=C/c1ccccc1 | / | / | / | . | /
Cc1ccc(NC(=O)c2cc(-c3cccc(O)c3)on2)cc1C | . | 86 | . | . | .
Cc1ccc(S(=O)(=O)NN2C(=O)/C(=C/c3ccc(C(=O)O)cc3)SC2=S)cc1 | . | / | . | 20.7 | .
C=CCN(C(=O)CSC1=NC(=O)CN1C(C)=O)c1nc(C)c(-c2ccccc2)s1 | 18.9 | 94.9 | . | . | .
Cc1cc(O)c(-c2cc(C(=O)Nc3ccc(S(=O)(=O)N4CCOCC4)cc3)[nH]n2)cc1C | . | 87 | . | . | .
O=C(NC1CCCCC1)C(c1ccc(F)cc1)N(Cc1cccs1)C(=O)CN1C(=O)c2ccccc2S1(=O)=O (stereo not drawn) | . | 91 | . | . | .
CCOC(=O)c1cccc(Nc2nc(-c3cccnc3)nc3ccccc23)c1 | . | 77 | . | . | .
CN(C)C=Nc1c(C#N)nnn1Cc1ccccc1 | / | / | / | . | /
COc1cc(C(=O)N/N=C2\CCS(=O)(=O)c3ccc(F)cc32)cc(OC)c1OC | . | 73 | . | / | .
Cc1ccccc1Cn1nc(C)c(NC(=O)c2cc(CC(C)C)on2)c1C | . | . | . | . | .
CCOc1ccc2nc(N(CCCN(C)C)C(=O)c3ccc4c(c3)CCCC4)sc2c1 | . | / | . | . | .
C/C(C=Nn1cnnc1)=C/c1ccccc1 | / | / | / | . | /
COc1ccccc1N1CCN(N=Cc2sccc2C)CC1 | / | / | / | . | /
COC1=C/C(=C/c2c(N)n3nc(-c4ccc(C)cc4)sc3nc2=O)C=CC1=O | / | . | / | . | /
CCc1ccc(-c2nc(C(N)=O)c3[nH]c(=O)n(-c4ccccc4OC)c3n2)cc1 | . | 72 | . | . | .
O=C(c1cc2c(s1)-c1ccccc1OC2)N1CCN(c2ccccc2)CC1 | . | 83 | . | . | .
Cc1ccc(C=NNC(=O)c2ccncc2)o1 | / | / | / | . | /
Cc1cccc(S(=O)(=O)c2c(N)n(/N=C/c3ccccc3)c3nc4ccccc4nc23)c1 | . | . | . | / | .
SMILES | Fh CTSL1 inh | CHOP inh | UPR XBP1 act | UCH37 DUB inh | CHOP UPR activ
COc1ccc(C=Nn2cnnc2SCc2ccc(OC)cc2)cc1 | / | / | / | . | /
CSc1ccccc1NC(=O)CSCc1ccccc1Br | . | 72 | . | . | .
O=C(CCCOc1ccc(Cl)cc1Cl)NNC(=O)c1ccc(NC(=O)c2ccccc2)cc1 | . | . | . | . | .
CCOc1ccc(C(=O)NN=Cc2cc([N+](=O)[O-])cs2)cc1 | / | / | / | . | /
Cc1cccc(C(=O)NCC(=O)OCC(=O)N(C)CC(=O)Nc2ccc(F)cc2)c1 | 40 | / | . | . | .
CC(CC(=O)Nc1ccc(C)c(Cl)c1)=NNC(=O)Cc1cnc(N)s1 | / | / | / | . | /
O=c1[nH]c(Nc2ccccc2)cc2ccccc12 | 105 | . | . | . | .
CCOC(=O)c1c(C)[nH]c(N=Nc2cccc(C)c2)c1C | . | 71 | . | . | .
CCCC(=O)OC/C(O)=C(\C#N)c1nc2ccccc2[nH]1 | . | . | . | . | .
ClCc1nnc(-c2cc3c(s2)CCCC3)o1 | / | . | / | . | /
COc1ccc(C2N(c3ccc(C)cc3)CCN2c2ccc(C)cc2)cc1O | . | 95 | . | . | .

Screening data as filed in PubChem BioAssay.
